The values below come from publication PMC10530161 (Bioorganic & medicinal chemistry, 2023).

Entries after “also recorded” stand apart in the source; their conditions may differ. Some results are limits rather than exact numbers.

The term CLint scaled denotes the capacity of the preparation to metabolise the compound, expressed as a volume cleared per time. One may read the inhibition as the drop in the measured response relative to a control, in per cent.

A short description of data set [1]: Human liver microsomal intrinsic clearance. The format is in vitro ADME. The conditions noted are these: for CLint scaled: human, liver microsomes, Intrinsinc Clearance hCLINT. Put shortly:
(§1)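 Intrinsic clearance was measured in human or mouse liver microsomes, depending on the line. Predicted hepatic clearance was then calculated from each species' intrinsic clearance using the well-stirred organ clearance model, with binding terms excluded. The work was done externally as in vitro DMPK studies.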

A short description of data set [2]: Mouse liver microsomal intrinsic clearance. Conditions: for CLint scaled: mouse, liver microsomes, Intrinsinc Clearance mCLINT. The class given is in vitro ADME. Put shortly:
as §1

Data set [3] deals with SW620 colorectal cancer cells which overexpress claudin-1. Nature of the data set: Cell survival assay in SW620 cells, single concentration 25 μM. The conditions noted are these: for activity in SW620 cell survival assay: SW620 cells, initial SAR survey at 25 μM; for inhibition at 25 µM: Homo sapiens, SW-620, read-out: % inhibition at 25 uM. The format is cell-based.
Data set [4] deals with IEC-6 cells. Nature of the data set: General cytotoxicity, dose response in normal IEC-6 cells. The format is cell-based. The conditions noted are these: control for general cytotoxicity.
For data set [5], the target named is CYP3A4 (Homo sapiens, UniProt P08684). Description: CYP inhibition, CYP3A4. The class given is in vitro ADME.
For data set [6], the target named is CYP2D6 (Homo sapiens, UniProt P10635). Nature of the data set: CYP inhibition, CYP2D6. The format is in vitro ADME.
Data set [7] addresses CYP2C19 (Homo sapiens, UniProt P33261). Description: CYP inhibition, CYP2C19. The class given is in vitro ADME.
Data set [8] concerns SW620 cells. Nature of the data set: Dose response assay in SW620 cells. The conditions noted are these: starting at 12.5 μM. The format is cell-based.
The subject of data set [9] is colorectal cancer. Conditions: in vivo mouse model; cited from earlier work.

Sequence of CYP2D6 (P10635 whole entry): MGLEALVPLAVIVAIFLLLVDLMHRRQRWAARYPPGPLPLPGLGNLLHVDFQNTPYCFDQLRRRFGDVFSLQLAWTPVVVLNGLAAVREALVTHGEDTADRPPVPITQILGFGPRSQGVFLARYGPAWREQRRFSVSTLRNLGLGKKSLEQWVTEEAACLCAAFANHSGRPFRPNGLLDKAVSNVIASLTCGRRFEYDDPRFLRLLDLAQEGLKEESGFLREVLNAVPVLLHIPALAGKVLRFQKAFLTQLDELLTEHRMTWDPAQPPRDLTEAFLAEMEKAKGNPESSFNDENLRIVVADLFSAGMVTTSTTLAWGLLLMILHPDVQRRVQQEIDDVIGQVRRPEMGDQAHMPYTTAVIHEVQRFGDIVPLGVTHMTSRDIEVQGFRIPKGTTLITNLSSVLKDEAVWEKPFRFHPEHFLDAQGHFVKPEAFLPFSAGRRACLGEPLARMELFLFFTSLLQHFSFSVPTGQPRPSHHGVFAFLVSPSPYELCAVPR
Sequence of CYP2C19 (P33261 whole entry): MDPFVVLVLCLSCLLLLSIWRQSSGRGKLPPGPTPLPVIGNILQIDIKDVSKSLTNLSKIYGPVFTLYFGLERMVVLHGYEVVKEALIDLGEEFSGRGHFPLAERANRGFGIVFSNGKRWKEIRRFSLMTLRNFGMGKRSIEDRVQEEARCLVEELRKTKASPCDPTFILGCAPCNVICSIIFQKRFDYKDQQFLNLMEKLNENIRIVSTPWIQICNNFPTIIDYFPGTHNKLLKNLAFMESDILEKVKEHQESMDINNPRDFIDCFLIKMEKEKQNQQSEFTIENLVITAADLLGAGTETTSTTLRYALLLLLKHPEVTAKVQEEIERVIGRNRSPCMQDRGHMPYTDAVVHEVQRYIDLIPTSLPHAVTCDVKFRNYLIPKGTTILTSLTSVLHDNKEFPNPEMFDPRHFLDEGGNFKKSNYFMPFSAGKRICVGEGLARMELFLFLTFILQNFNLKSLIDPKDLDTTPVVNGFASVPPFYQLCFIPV
Sequence of CYP3A4 (P08684 whole entry): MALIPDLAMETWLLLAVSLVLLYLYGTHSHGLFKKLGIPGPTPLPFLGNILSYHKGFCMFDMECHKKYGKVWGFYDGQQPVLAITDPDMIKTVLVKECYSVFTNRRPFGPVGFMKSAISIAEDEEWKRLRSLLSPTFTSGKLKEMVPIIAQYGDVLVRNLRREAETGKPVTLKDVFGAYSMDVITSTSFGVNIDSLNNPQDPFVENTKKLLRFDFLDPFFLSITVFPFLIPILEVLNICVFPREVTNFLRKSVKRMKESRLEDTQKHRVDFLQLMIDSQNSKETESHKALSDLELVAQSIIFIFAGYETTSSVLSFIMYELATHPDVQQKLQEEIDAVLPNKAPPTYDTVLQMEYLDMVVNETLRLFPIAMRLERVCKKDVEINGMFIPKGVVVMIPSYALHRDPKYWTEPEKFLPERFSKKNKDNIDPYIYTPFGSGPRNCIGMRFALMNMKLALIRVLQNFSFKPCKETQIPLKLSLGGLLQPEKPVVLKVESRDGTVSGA

Turning to `COc1cc2ccccc2cc1C(=O)NC(=S)Nc1ccc(-c2nc3ccccc3[nH]2)cc1` [compound 10], in data set [1], the “stability in human liver microsomes” value is on record as “moderate stability” and the intrinsic clearance (CLint scaled) is 27.8 mL/min/kg. Besides, in [2], the “stability in mouse liver microsomes” value was “moderate stability” and the intrinsic clearance (CLint scaled) turned out to be 42.7 mL/min/kg.
Regarding `COc1cc2ccccc2cc1C(=O)NC(=S)Nc1ccc(-c2nc3ccccc3o2)cc1` [compound 11], in data set [1], the “stability in human liver microsomes” value is “stable” and the intrinsic clearance (CLint scaled) was below 20 mL/min/kg. Also, in data set [2], the “stability in mouse liver microsomes” value is given as “stable” and the CLint scaled was below 20 mL/min/kg. Further, the “activity in SW620 cell survival assay” value in data set [3] is “not active”.
For the compound `COc1cc2ccccc2cc1C(=O)NC(=S)Nc1ccc(-c2nc3ccccc3o2)cn1` [compound 12], the “activity in SW620 cell survival assay” value in data set [3] was “not active”.
On the same count and under the same terms, the result for `COc1cc2ccccc2cc1C(=O)NC(=S)Nc1ccc(-c2nc3ccccc3s2)cc1` [compound 13] reads “not active”.
For `COc1cc2ccccc2cc1C(=O)NC(=S)Nc1ccc(-c2nc3ccccc3s2)cn1` [compound 14], the “activity in SW620 cell survival assay” value in data set [3] was “not active”.
Take `COc1cc2ccccc2cc1C(=O)NC(=S)Nc1ccc(-c2ncc[nH]2)cc1` [compound 15]: the “concentration at which cytotoxicity was shown” value in data set [4] was 12.5 µM. The inhibition at 10 µM in data set [5], in [6] and in data set [7] was below 50% in each case. The “stability in human liver microsomes” value in [1] is listed as “instability”. For the same compound, the CLint scaled in data set [1] came to 125 mL/min/kg; in data set [2] it was 57.8 mL/min/kg. For the same compound, the “stability in mouse liver microsomes” value in [2] was “moderately stable”.
For the compound `COc1cc2ccccc2cc1C(=O)NC(=S)Nc1ccc(-c2nccs2)cc1` [compound 16], in [1], the “stability in human liver microsomes” value is “instability” and the intrinsic metabolic clearance (CLint scaled) stood at 202 mL/min/kg. For the same compound, in data set [2], the “stability in mouse liver microsomes” value was “moderately stable” and the CLint scaled is 37.7 mL/min/kg.
For the compound `COc1cc2ccccc2cc1C(=O)NC(=S)Nc1ccc(-c2nnco2)cc1` [compound 18], the inhibition at 10 µM in [5], in data set [6] and in data set [7] was below 50% throughout. Moreover, in data set [1], the “stability in human liver microsomes” value is recorded as “regained the stability”. The CLint scaled in data set [1] was below 20 mL/min/kg; in data set [2], 38.2 mL/min/kg. Moreover, the “stability in mouse liver microsomes” value in [2] is “moderate stability”.
`COc1cc2ccccc2cc1C(=O)NC(=S)Nc1ccc(-c2ncon2)cc1` [compound 19]: in data set [1], the “stability in human liver microsomes” value is reported as “regained the stability” and the CLint scaled is below 20 mL/min/kg. For the same compound, in data set [2], the “stability in mouse liver microsomes” value was “moderate stability” and the CLint scaled is 46.2 mL/min/kg. Also, in data set [3], the inhibition at 25 µM is 18.4% and the “activity in SW620 cell survival assay” value is “inactive”.
Take `COc1cc2ccccc2cc1C(=O)Nc1ccc(-c2nc3ccccc3s2)cc1` [compound 20]: the inhibition at 25 µM in [3] was 42.3%.
Regarding `COc1cc2ccccc2cc1C(=O)NC(=S)Nc1ccc(-c2cscn2)cc1` [compound 21], the inhibition at 25 µM in data set [3] was 29%.
`COc1cc2ccccc2cc1C(=O)Nc1ncc(C(F)(F)F)s1` [compound 22]: the inhibition at 25 µM in data set [3] was 17.6%.
Consider `COc1cc2ccccc2cc1C(=O)NC(=O)Nc1ccc(-c2nc3ccccc3[nH]2)cc1` [compound 23], for which the intrinsic metabolic clearance (CLint scaled) in data set [1] came to 67.8 mL/min/kg; in [2], 236 mL/min/kg. Besides, in data set [3], the inhibition at 25 µM is 90.8%.
As to `COc1cc2ccccc2cc1C(=O)NC(=O)Nc1ccc(-c2nc3ccccc3o2)cc1` [compound 24], the inhibition at 25 µM in data set [3] worked out at 0%.
On the same count and under the same terms, the result for `COc1cc2ccccc2cc1C(=O)NC(=O)Nc1ccc(-c2nc3ccccc3s2)cc1` [compound 25] reads 0%; that for `COc1cc2ccccc2cc1C(=O)NC(=O)Nc1ccc(-c2nnco2)cc1` [compound 26], 23.8%.
As for `COc1cc2ccccc2cc1C(=O)NC(=O)Nc1ccc(-c2cscn2)cc1` [compound 27], the CLint scaled turned out to be 92.8 mL/min/kg in [1] and 43.5 mL/min/kg in data set [2]. In addition, the inhibition at 25 µM in data set [3] turned out to be 42.6%.
In the case of `O=C(NC(=S)Nc1ccc(-c2nc3ccccc3o2)cc1)c1ccc2ccccc2c1` [compound 28], in [8], the “% cell survival” value is recorded as below 50%. The “activity in in vivo model of colorectal cancer” value in data set [9] is “active; also recorded: antitumor and chemosensitizer activities”. Besides, in [1], the “stability in human liver microsomes” value is “moderate stability” and the CLint scaled was determined as 32.4 mL/min/kg. Besides, in [2], the “stability in mouse liver microsomes” value is given as “moderate stability” and the CLint scaled was 53.4 mL/min/kg. Further, in [3], the inhibition at 25 µM worked out at 76.4% and the “activity in SW620 cell survival assay” value was “active”.
Consider `O=C(NC(=O)c1ccc2ccccc2c1)Nc1ccc(-c2nc3ccccc3[nH]2)cc1` [compound 29], for which the CLint scaled is 86.3 mL/min/kg in [1] and 365 mL/min/kg in data set [2]. Besides, the inhibition at 25 µM in [3] came out at 12.7%.
Regarding `CCOc1cc2ccccc2cc1C(=O)NC(=S)Nc1ccc(-c2nc3ccccc3o2)cc1` [compound 30], in data set [3], the inhibition at 25 µM worked out at 0%.
Turning to `CCOc1cc2ccccc2cc1C(=O)NC(=S)Nc1ccc(-c2nc3ccccc3s2)cc1` [compound 31], the inhibition at 25 µM in data set [3] was found to be 13%.
Turning to `CC(C)Oc1cc2ccccc2cc1C(=O)NC(=S)Nc1ccc(-c2nc3ccccc3o2)cc1` [compound 32], in data set [3], the inhibition at 25 µM came out at 17.2%.
Take `COc1cc2c(OC)cccc2cc1C(=O)NC(=S)Nc1ccc(-c2nc3ccccc3[nH]2)cc1` [compound 33]: the inhibition at 25 µM in data set [3] came out at 37.6%.
In the case of `COc1cc2c(OC)cccc2cc1C(=O)NC(=S)Nc1ccc(-c2nc3ccccc3s2)cc1` [compound 34], in [3], the inhibition at 25 µM came out at 15.8%.
On to `O=C(NC(=S)Nc1ccc(-c2nc3ccccc3[nH]2)cc1)c1ccc2cccnc2c1` [compound 35], for which, in data set [3], the inhibition at 25 µM was found to be 0%.
Turning to `O=C(NC(=S)Nc1ccc(-c2nc3ccccc3o2)cc1)c1ccc2cccnc2c1` [compound 36], in [3], the inhibition at 25 µM was 0%.
With `O=C(NC(=S)Nc1ccc(-c2ncco2)cc1)c1ccc2cccnc2c1` [compound 37], the inhibition at 25 µM in [3] was 1.4%.
For `O=C1c2ccccc2CCN1C(=S)Nc1ccc(-c2nc3ccccc3o2)cc1` [compound 38], the CLint scaled was below 20 mL/min/kg in data set [1] and 139 mL/min/kg in data set [2].
`O=C1c2ccccc2CCN1C(=S)Nc1ccc(-c2ncco2)cc1` [compound 39]: the inhibition at 25 µM in data set [3] turned out to be 0.9%.
`COc1ccccc1NC(=O)Nc1ccc(-c2nc3ccccc3[nH]2)cc1` [compound 40]: the inhibition at 25 µM in [3] was 23.8%.
